Source: PubChem BioAssay
Mdm2 ligase inh: inhibitors of human Mdm2 E3 ubiquitin ligase. Q00987. cell-based MDM2 ubiquitination luciferase reporter, 2 h; 0 = plate control, 100 = twice control, blank-subtracted. signal enhancement, % at 5 µM. actives 0.11% (n = 210,000). AID 1230;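 active = signal enhancement of 30% or more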;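 also: luminescence tracks abundance of the self-degrading MDM2-luciferase fusion protein; higher signal means inhibition of MDM2 E3 ligase activity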
Target sequence (Q00987 whole entry, looked up, the tested form may be a part): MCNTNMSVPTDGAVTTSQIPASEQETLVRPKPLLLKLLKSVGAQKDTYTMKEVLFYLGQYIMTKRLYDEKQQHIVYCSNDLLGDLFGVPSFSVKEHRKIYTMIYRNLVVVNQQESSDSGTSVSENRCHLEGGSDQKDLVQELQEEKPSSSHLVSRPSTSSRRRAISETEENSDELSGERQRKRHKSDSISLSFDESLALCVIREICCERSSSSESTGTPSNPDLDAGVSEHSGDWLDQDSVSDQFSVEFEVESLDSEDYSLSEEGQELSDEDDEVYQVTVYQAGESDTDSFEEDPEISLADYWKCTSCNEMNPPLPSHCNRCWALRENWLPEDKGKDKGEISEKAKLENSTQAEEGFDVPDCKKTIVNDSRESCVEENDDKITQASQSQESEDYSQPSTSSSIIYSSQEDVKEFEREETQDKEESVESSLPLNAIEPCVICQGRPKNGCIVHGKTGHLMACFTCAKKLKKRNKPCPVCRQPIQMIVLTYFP
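Assay system: stable mammalian line carrying autodegrading MDM2–luciferase fusion reporter; Input: 2000 cells in each well; Compound dosing: single-point 5 µM; Schedule: 2 h compound exposure at 37 °C; Signal: SteadyLite luciferase luminescence after 15 min room-temperature reagent incubation; Evaluation: % luminescence enhancement versus blank-corrected plate control mean; Benchmarks: plate controls and plate blanks.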
INS promoter inh: TRM-6 insulin promoter activity inhibition | TRM-6 cells, insulin promoter-eGFP reporter, imaging; reporter expression induced with tamoxifen | inhibition, % at 2 µM | AID 1273 | actives 0.9% (n = 130,000);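 active = inhibition above the mean plus 3 SD, with well images judged a real hit on visual review, cut at about 60% in these data, passing the limit was not always enough; inconclusive = inhibition over the cutoff but images rejected on review; inactive = inhibition not above the cutoff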
RBBP9 inhibitor: human RBBP9 hydrolase inhibition; O75884; recombinant RBBP9, FP-Rh probe fluorescence polarization; inhibition, % at 7.94 µM; actives 0.2% (n = 220,000); AID 1515;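 active = inhibition above the campaign mean of all tested compounds plus 3 SD, cut at about 14% in these data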;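 also: plate controls were DMSO wells with RBBP9 for no effect and wells lacking RBBP9 protein for full effect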
Target sequence (O75884 whole entry, looked up): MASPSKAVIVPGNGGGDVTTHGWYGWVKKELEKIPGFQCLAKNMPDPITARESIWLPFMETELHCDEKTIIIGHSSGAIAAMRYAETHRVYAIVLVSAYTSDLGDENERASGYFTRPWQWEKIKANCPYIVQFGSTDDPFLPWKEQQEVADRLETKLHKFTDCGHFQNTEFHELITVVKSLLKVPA
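Measured by: FP readout at 525/598 nm; material: recombinant human RBBP9; also added: Serine-hydrolase probe FP-Rh, 375 nM pre-mixing; medium: Tris buffer pH 8.0, NaCl, Pluronic; replication: one well per compound; doses: one concentration, 7.94 µM nominal, 0.794% DMSO; timing: preincubation 30 min plus labeling 45 min at 25 °C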
Insulin prom up: MIN6 insulin promoter up-regulation; MIN6 insulin promoter-GFP reporter, high-content imaging; stronger effect = higher value; z-score at 5 µM; actives 0.3% (n = 190,000); AID 1625;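 active = z-score above 3 at 5 µM with at least 500 cells counted in the well; inconclusive = wells under 500 cells, flagged as cytotoxic or low count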
Hsp70 activator: Hsp70 transcriptional activation, primary screen; AID 1203; actives 0.04% (n = 200,000); HeLa Hsp70 promoter luciferase reporter, luminescence; scaled: vehicle 0, proteasome-inhibitor control 100%; activation, % at 10 µM;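 active = activation above the mean across all tested compounds plus 3 SD, cutoff set per campaign, cut at about 5.5% in these data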;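 also: 100% = MG132 at 30 µM as the positive control and 0% = DMSO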
Wee1 degr inh: human Wee1 degradation inhibition, primary screen; actives 1.2% (n = 220,000); HeLa Luc-Wee1K328M stability, luciferase luminescence; 100% = proteasome inhibitor MG132 effect; reporter increase, % at 5 µM; P30291; AID 1321;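 active = activation above the mean of all tested compounds plus 3 SD, set per screening run, cut at about 8.8% in these data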;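 also: cells exposed to compound for 20 h before luminescence read; 0% = DMSO alone and 100% = MG132 at 30 µM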
Starred values were filed as active, the others as inactive; u = inconclusive; x = not tested or not shown. The list is not random: actives were taken first. Their share in the collection is about 2.2%.

SMILES | Mdm2 ligase inh | INS promoter inh | RBBP9 inhibitor | Insulin prom up | Hsp70 activator | Wee1 degr inh
O=C(N=NC(=O)c1ccc2c(O)n(CC3CCCO3)c(O)c2c1)c1cccnc1 (stereo not given) | -39 | x | 2 | -0.15 | x | 2
COc1ccc2nc(SCC(=O)Nc3ccc(S(=O)(=O)N4CCCC4)cc3)c(C#N)cc2c1 | -4 | -91 | -19 | 3.5* | -1 | 2
CCOC(=O)c1nnn(-c2nonc2N)c1-c1ccc(Br)cc1 | -3 | -36 | -5 | -0.4 | 0 | 9.5*
Cc1c(Cl)cccc1NC(=O)CCCN1C(=O)CCC1=O | -12 | 29 | -15 | 0.23 | 0 | -3
N=C1C(c2nc3ccccc3[nH]2)=C(O)CN1c1ccc(F)cc1 | 9 | 1 | 5 | 0.42 | 0 | 9.7*
COc1cc(NC(=O)COc2ccc(Cl)cc2)ccc1-c1cc2ccccc2oc1=O | -7 | 30 | -9 | 0.06 | 0 | 0
COC(=O)c1ccc(COc2ccccc2/C=N/NS(=O)(=O)c2ccc(C)cc2)cc1 | -3 | x | -4 | 0.68 | 0 | 0
COc1cc(OC)nc(/N=C/N(C)C)n1 | -8 | 6 | 8 | -0.71 | 0 | 33*
CCOc1ccc(N(CC(=O)N/N=C/c2cccnc2)S(C)(=O)=O)cc1 | -9 | 35 | 5 | 1.1 | 0 | -1
Cc1c(C(=O)NCc2cccnc2)oc2c1C(=O)CC(C)(C)C2 | -19 | 79* | -10 | 0 | 0 | 4
CCN(CC)c1ccc(NC(=O)c2ccccc2F)cc1 | -43 | -11 | -2 | -0.67 | 0 | 9.2*
O=C(N/N=C\c1ccc(Cl)cc1)C1=NOC2COC3(CCN(c4ccc([N+](=O)[O-])cc4)CC3)OCC12 (stereo not given) | x | x | -3 | 0.29 | x | -3
CCCCOC(=O)CSc1n[nH]c(=O)[nH]c1=O | -2 | 79* | 2 | x | 0 | 0
O=C1CCCCC1C(Nc1ccc(Br)cc1)c1ccccc1 (stereo not given) | -7 | 31 | 2 | 1.1 | 0 | -1
O=C(N/N=C/c1ccc([N+](=O)[O-])o1)c1ccccc1NS(=O)(=O)c1cccs1 | -20 | x | -7 | -0.45 | x | -1
C/C(=N\NC(=O)C(=O)Nc1cc(C)ccc1C)c1ccncc1 | -9 | x | -7 | -0.58 | x | 4
CCOC(=O)c1sc(NC(=O)c2ccccc2F)c(C(N)=O)c1C | -4 | 79* | -4 | -0.12 | 0 | -1
Cc1cccc(NC(=O)CCCSc2nc3ccccc3[nH]2)c1 | 1 | -10 | -8 | 0.14 | 0 | 10*
CC1CCCN(c2nc3c(c(=O)n(C)c(=O)n3C)n2CCSc2nc3ccccc3s2)C1 (stereo not given) | -12 | x | -6 | 3.2* | 0 | -3
CCOC(=O)c1sc(=S)n(-c2ccccc2)c1N(C(C)=O)C(C)=O | 31* | -147 | 4 | x | -1 | 4
CCOC(=O)CN1CC23C=CC(O2)C(C(=O)Nc2ccc(OC)cc2OC)C3C1=O (stereo not given) | -6 | x | 2 | x | 0 | -1
O=c1c2c(nc3nc(Cc4ccccc4)[nH]n13)CCC2 | -17 | 92* | 2 | x | 0 | 0
O=C(Nc1ccc(-c2nc3ccccc3[nH]2)cc1)c1c(F)c(F)c(F)c(F)c1F | -14 | -30 | -5 | -0.37 | 0 | -1
CCc1ccc(NC(=O)CCc2nc3ccccc3[nH]2)cc1 | 2 | -64 | -1 | -0.67 | 0 | 9.5*
COc1cccc(NC(=S)NCCc2ccccn2)c1 | -8 | -17 | -4 | 0.28 | 0 | 0
SMILES | Mdm2 ligase inh | INS promoter inh | RBBP9 inhibitor | Insulin prom up | Hsp70 activator | Wee1 degr inh
CCOc1ccc(NS(=O)(=O)c2ccc3[nH]cc(C(=O)N(CC)CC)c(=O)c3c2)cc1 | -4 | 22 | -7 | x | 0 | 17*
CCOc1ccc(NS(=O)(=O)c2ccc3[nH]cc(C(=O)NCC4CCCO4)c(=O)c3c2)cc1 (stereo not given) | -10 | x | 0 | x | 0 | 0
OC(C#CCN1CCCC1)(c1ccccc1)c1cccnc1 (stereo not given) | x | x | 3 | -0.01 | x | 10*
N#CC1CC(c2ccccc2)=NN1c1ccccc1[N+](=O)[O-] (stereo not given) | 3 | x | 0 | -0.8 | 0 | 10*
O=C(N=C1N=C2C=CC(Br)=CN2Cc2ccccc21)c1ccc([N+](=O)[O-])cc1[N+](=O)[O-] | -19 | x | -3 | 0.52 | x | 11*
O=C(c1ccc([N+](=O)[O-])cc1[N+](=O)[O-])N1CCCC1 | 1 | x | -9 | x | 0 | 0
CCOC(=O)c1nc(C)sc1-c1ccnn1S(=O)(=O)c1ccc(C)cc1 | -19 | x | -7 | 0.34 | x | 0
NC(=O)c1cc2ccc(O)cc2oc1=NCc1ccccc1 | -19 | -15 | -2 | 7* | 0 | 0
CC(=O)NS(=O)(=O)c1ccc(NC(=O)CN2C(=O)C3C4C=CC(C4)C3C2=O)cc1 (stereo not given) | -1 | 18 | -13 | 0.88 | 0 | 2
N#CCc1nc(CSc2nc3ccccc3s2)cs1 | 1 | 31 | 3 | 4* | 0 | -1
CCOC(=O)c1c(NC(C)=O)sc2c(OC)c(Br)ccc12 | -13 | -14 | 3 | 0.01 | 0 | 4
Cc1ccc(C)c(C(=O)COC(=O)c2cc([N+](=O)[O-])ccc2NCCO)c1 | -23 | x | -9 | -0.72 | 0 | -2
COC(=O)c1ccc(N(C(=O)c2ccco2)C(C(=O)NC2CCCC2)c2ccco2)cc1 (stereo not given) | -14 | -19 | 2 | x | 0 | -2
COc1ccc(-n2ncc3c(NCc4ccc5c(c4)OCO5)ncnc32)cc1 | -13 | 75* | -4 | 1.3 | 0 | 2
N#C/C(=C/c1cccs1)c1nc2ccccc2[nH]1 | -6 | 75* | -7 | -0.2 | 0 | 7
COc1ccc(CCNC(=O)Cn2c([N+](=O)[O-])cnc2C)cc1OC | 0 | x | -8 | -0.4 | 0 | 11*
CN(CCC#N)C(=O)COC(=O)c1c2c(nc3ccccc13)/C(=C/c1ccco1)CC2 | -10 | 22 | -4 | 0.34 | 0 | 10*
C/C(=N\NC(=O)CCC(=O)Nc1ccc(C)c(C)c1)c1cccs1 | -2 | x | 1 | 0.65 | 0 | 0
CCOc1ccccc1C1N=C(c2ccc(OC)cc2)CC(c2ccccc2O)N1 (stereo not given) | -8 | 35 | -4 | 0.26 | 0 | 6
CCCCCN1N=C(C)CC1=O | -6 | 67* | -4 | -0.64 | 0 | 1
CC(=C/C(=O)O)/C(=C/c1ccccc1)C(=O)O | -10 | -74 | 2 | 0.69 | 0 | 0
Cc1ccc(CN2CCCC(CO)(Cc3ccccc3C)C2)s1 (stereo not given) | 3 | x | -8 | -0.56 | 0 | 8.9*
S=C(c1ccc(-c2ccc(Cl)cc2Cl)o1)N1CCCC1 | -9 | x | -1 | -0.33 | x | -1
